ChEMBL document CHEMBL1955829, “Synthesis and biological evaluation of 4β-sulphonamido and 4β-[(4'-sulphonamido)benzamide]podophyllotoxins as DNA topoisomerase-IIα and apoptosis inducing agents” (2012)
Activity calls are given as the source filed them. The rule behind the calls is not given here.

Key:
[1] = system: A549; test: Growth inhibition of human A549 cells after 48 hrs by sulforhodamine B assay; assay type: functional; conditions: A549, 48 h
Summary of the method: (§1)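 Cells grown in DMEM with 10% FBS and 2 mM L-glutamine, plated at densities set by doubling time, and held 24 h before dosing. Exposure was 48 h to 0.1, 1, 10 and 100 µM in triplicate wells. Cells fixed with cold TCA (final 10%) 60 min at 4 °C and stained with 0.4% SRB 20 min. Bound dye eluted in 10 mM Tris base and read at 540 nm (690 nm reference). GI50 is the concentration giving 50% reduction in net protein gain versus control; values are the mean of three determinations.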

[2] = system: ZR-75-1; test: Growth inhibition of human ZR-75-1 cells after 48 hrs by sulforhodamine B assay; assay type: functional; conditions: ZR-75-1, 48 h; summary of the method: as §1
[3] = system: MCF7; test: Growth inhibition of human MCF7 cells after 48 hrs by sulforhodamine B assay; assay type: functional; conditions: MCF7, 48 h; summary of the method: as §1
[4] = system: COLO 205; test: Growth inhibition of human COLO205 cells after 48 hrs by sulforhodamine B assay; assay type: functional; conditions: COLO 205, 48 h; summary of the method: as §1
[5] = Growth inhibition of human DWD cells after 48 hrs by sulforhodamine B assay; assay type: functional; summary of the method: as §1
[6] = system: A2780; test: Growth inhibition of human A2780 cells after 48 hrs by sulforhodamine B assay; assay type: functional; conditions: A2780, 48 h; summary of the method: as §1
[7] = system: HOP-62; test: Growth inhibition of human HOP62 cells after 48 hrs by sulforhodamine B assay; assay type: functional; conditions: HOP-62, 48 h; summary of the method: as §1
[8] = system: KB; test: Growth inhibition of human KB cells after 48 hrs by sulforhodamine B assay; assay type: functional; summary of the method: as §1
[9] = system: COLO 205; test: Cytotoxicity against human COLO205 cells at 8 uM after 24 hrs by MTT assay; assay type: functional, cell-based
Summary of the method: (§2)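 Colo-205 cells plated at 10,000 per well, left overnight, then exposed 24 h at 2, 4 or 8 µM. MTT added for 2 h at 37 °C, formazan dissolved in extraction buffer, and optical density read at 570 nm against untreated cells.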

[10] = system: COLO 205; test: Cell cycle arrest in human COLO205 cells assessed as accumulation at G1 phase at 4 uM after 24 hrs by FACS analysis (reference value: 60.89%); assay type: functional
Summary of the method: (§3)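 Colo-205 cells seeded at […] per 60 mm dish and treated 24 h at 4 µM; TSA arm used TSA at 4 µM for 12 h. Cells trypsinised, fixed in ice-cold 70% ethanol 30 min at 4 °C, RNase 1 mg/mL 30 min at 37 °C, then propidium iodide/citrate/Triton stain. DNA content of 20,000 events read by flow cytometry; phase percentages from histograms.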

[11] = system: COLO 205; test: Cytotoxicity against human COLO205 cells at 2 uM after 24 hrs by MTT assay; assay type: functional, cell-based; summary of the method: as §2
[12] = system: COLO 205; test: Cell cycle arrest in human COLO205 cells assessed as accumulation at S phase at 4 uM after 24 hrs by FACS analysis (reference value: 8.91%); assay type: functional; summary of the method: as §3
[13] = system: COLO 205; test: Cell cycle arrest in human COLO205 cells assessed as accumulation at G0 phase at 4 uM after 24 hrs by FACS analysis (reference value: 4.29%); assay type: functional; summary of the method: as §3
[14] = system: COLO 205; test: Cytotoxicity against human COLO205 cells at 4 uM after 24 hrs by MTT assay; assay type: functional, cell-based; summary of the method: as §2
[15] = system: COLO 205; test: Cell cycle arrest in human COLO205 cells assessed as accumulation at G2/M phase at 4 uM after 24 hrs by FACS analysis (reference value: 25.92%); assay type: functional; summary of the method: as §3
[16] = system: COLO 205; test: Up-regulation of topoisomerase 2alpha in human COLO205 cells at 4 uM after 24 hrs by Western blotting analysis in presence of HDAC inhibitor, trichostatin A; assay type: functional, cell-based
Summary of the method: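 Colo-205 cells exposed 24 h to test agent plus TSA, each at 4 µM. Western blot of lysates probed for topo-IIα, with β-actin as loading control.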

[17] = system: COLO 205; test: Induction of apoptosis in human COLO205 cells assessed as down regulation of Bcl-2 at 4 uM after 24 hrs by ELISA; assay type: functional, cell-based
Summary of the method: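 Colo-205 cells treated 24 h at 4 µM, with etoposide and camptothecin as controls. Lysates added to Bcl2-antibody-coated wells, followed by a biotin-conjugated anti-human Bcl2 monoclonal antibody, in a Bcl2 ELISA.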

Row | SMILES | GI50 [1] [µM] | GI50 [2] [µM] | GI50 [3] [µM] | GI50 [4] [µM] | GI50 [5] [µM] | GI50 [6] [µM] | GI50 [7] [µM] | GI50 [8] [µM] | Activity [9] | Activity [10] [%] | Activity [11] | Percentage of cells in S phase [12] [%] | Activity [13] [%] | Activity [14] | Percentage of cells in G2/M phase [15] [%] | Activity [16] | Activity [17]
1 | COc1cc([C@@H]2c3cc4c(cc3[C@@H](NS(=O)(=O)c3sc(NC(C)=O)nc3C)[C@H]3COC(=O)[C@H]23)OCO4)cc(OC)c1OC | 0.12 | 0.17 | 0.15 | 0.11 | 0.14 | 0.15 | 0.16 | 0.17 | – | – | – | – | – | – | – | – | –
2 | COc1cc([C@@H]2c3cc4c(cc3[C@@H](NS(=O)(=O)c3ccc(-c5ccccc5)cc3)[C@H]3COC(=O)[C@H]23)OCO4)cc(OC)c1OC | 2 | 2.3 | 2.61 | 2.71 | 2.21 | 2.11 | 2.01 | – | – | – | – | – | – | – | – | – | –
3 | COc1cc([C@@H]2c3cc4c(cc3[C@@H](NS(=O)(=O)c3cccc5nsnc35)[C@H]3COC(=O)[C@H]23)OCO4)cc(OC)c1OC | 2.71 | 2.51 | 2.21 | – | – | 2.31 | 2.21 | – | – | – | – | – | – | – | – | – | –
4 | COc1cc([C@@H]2c3cc4c(cc3[C@@H](NC(=O)c3ccc(NS(=O)(=O)c5cccc6ccccc56)cc3)[C@H]3COC(=O)[C@H]23)OCO4)cc(OC)c1OC | 2.6 | 2.81 | 2.32 | 2.12 | – | 2 | 2.22 | 2 | – | – | – | – | – | – | – | – | –
5 | COc1cc([C@@H]2c3cc4c(cc3[C@@H](NC(=O)c3ccc(NS(=O)(=O)c5ccc(Br)s5)cc3)[C@H]3COC(=O)[C@H]23)OCO4)cc(OC)c1OC | – | 2.9 | 2.71 | – | 2.5 | 2.11 | 2.01 | – | – | – | – | – | – | – | – | – | –
6 | COc1cc([C@@H]2c3cc4c(cc3[C@@H](NC(=O)c3ccc(NS(=O)(=O)c5cccc6cccnc56)cc3)[C@H]3COC(=O)[C@H]23)OCO4)cc(OC)c1OC | 2.51 | – | 2.9 | 2.31 | 0.14 | 2.42 | 2.61 | – | – | – | – | – | – | – | – | – | –
7 | COc1cc([C@@H]2c3cc4c(cc3[C@@H](NS(=O)(=O)c3ccc(Br)s3)[C@H]3COC(=O)[C@H]23)OCO4)cc(OC)c1OC | 0.12 | 0.18 | 0.13 | 0.04 | 0.05 | 0.06 | 0.04 | 0.04 | Active | 34.67 | Active | 16.51 | 11.04 | Active | 37.78 | – | –
8 | COc1cc([C@@H]2c3cc4c(cc3[C@@H](NS(=O)(=O)c3cccc5cccnc35)[C@H]3COC(=O)[C@H]23)OCO4)cc(OC)c1OC | 0.04 | 0.08 | 0.12 | 0.04 | 0.17 | 0.08 | 0.06 | 0.06 | Active | 58.41 | Active | 10.35 | 3.06 | Active | 28.19 | – | –
9 | COc1cc([C@@H]2c3cc4c(cc3[C@@H](NS(=O)(=O)c3cccc5ccccc35)[C@H]3COC(=O)[C@H]23)OCO4)cc(OC)c1OC | 0.16 | 2.1 | 0.09 | 2.1 | 2 | 1.91 | 2.4 | 2.3 | – | – | – | – | – | – | – | – | –
10 | COc1cc([C@@H]2c3cc4c(cc3[C@@H](NC(=O)c3ccc(NS(=O)(=O)c5ccc(-c6ccccc6)cc5)cc3)[C@H]3COC(=O)[C@H]23)OCO4)cc(OC)c1OC | – | 2.11 | 2.3 | 2.8 | 2.88 | 2.51 | – | 2.5 | – | – | – | – | – | – | – | – | –
11 | COc1cc([C@@H]2c3cc4c(cc3[C@@H](NC(=O)c3ccc(NS(=O)(=O)c5cccc6nsnc56)cc3)[C@H]3COC(=O)[C@H]23)OCO4)cc(OC)c1OC | – | 2.23 | 0.17 | – | 2.8 | 2.11 | 2.91 | – | – | – | – | – | – | – | – | – | –
12 | COc1cc([C@@H]2c3cc4c(cc3[C@@H](NS(=O)(=O)c3cc(Cl)sc3Cl)[C@H]3COC(=O)[C@H]23)OCO4)cc(OC)c1OC | 0.14 | 2.5 | 0.11 | 0.15 | 0.15 | 0.16 | 2 | 2.1 | – | – | – | – | – | – | – | – | –
13 | COc1cc([C@@H]2c3cc4c(cc3[C@@H](NS(=O)(=O)c3ccc(Oc5ccccc5)cc3)[C@H]3COC(=O)[C@H]23)OCO4)cc(OC)c1OC | 2.11 | 2.31 | 2.21 | – | 2.91 | 2.4 | – | 2.31 | – | – | – | – | – | – | – | – | –
14 | CC[C@@]1(O)C(=O)OCc2c1cc1n(c2=O)Cc2cc3ccccc3nc2-1 | – | – | – | – | – | – | – | – | – | – | – | – | – | – | – | inactive | Active
15 | COc1cc([C@@H]2c3cc4c(cc3[C@@H](NS(=O)(=O)c3ccc(S(=O)(=O)c5ccccc5)s3)[C@H]3COC(=O)[C@H]23)OCO4)cc(OC)c1OC | – | 2.11 | 0.14 | – | 2.61 | 2.3 | – | 2.11 | – | – | – | – | – | – | – | – | –
16 | COc1cc([C@@H]2c3cc4c(cc3[C@@H](NC(=O)c3ccc(NS(=O)(=O)c5ccc(Oc6ccccc6)cc5)cc3)[C@H]3COC(=O)[C@H]23)OCO4)cc(OC)c1OC | 2.7 | 2.9 | – | – | 2.1 | – | 2 | 2.01 | – | – | – | – | – | – | – | – | –
17 | COc1cccc2c1C(=O)c1c(O)c3c(c(O)c1C2=O)C[C@@](O)(C(=O)CO)C[C@@H]3O[C@H]1C[C@H](N)[C@H](O)[C@H](C)O1 [DOXORUBICIN] | – | – | 0.17 | 0.14 | 0.1 | 0.16 | 0.14 | 0.17 | – | – | – | – | – | – | – | – | –
18 | COc1ccc(S(=O)(=O)Nc2ccc(C(=O)N[C@@H]3c4cc5c(cc4[C@@H](c4cc(OC)c(OC)c(OC)c4)[C@H]4C(=O)OC[C@@H]43)OCO5)cc2)cc1 | – | 2.12 | 0.16 | 2.51 | 2.02 | – | 2.71 | – | – | – | – | – | – | – | – | – | –
